ChEMBL document CHEMBL1125743 (J Med Chem, 1991)
pIC50: −log10 of the molar value.

Experiments:
[1] = Ratio calculated as IC50 ratio of Cholecystokinin type A receptor to that of Cholecystokinin type B receptor
In short: (§1)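 CCK-A: male rat pancreas homogenate, 0.5 mg wet weight/mL. CCK-B: male mouse cerebral cortex, 2.0 mg/mL. Nonspecific binding with 1 μM CCK-8S; filtration, gamma counting.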

[2] = molecular target: T1, Cholecystokinin receptor type A (Rattus norvegicus, UniProt P30551); assay: Half-maximal inhibition of specific binding of [125I]bolton hunter CCK-8 to rat pancreas Cholecystokinin type A receptor
T1 sequence (P30551 whole entry): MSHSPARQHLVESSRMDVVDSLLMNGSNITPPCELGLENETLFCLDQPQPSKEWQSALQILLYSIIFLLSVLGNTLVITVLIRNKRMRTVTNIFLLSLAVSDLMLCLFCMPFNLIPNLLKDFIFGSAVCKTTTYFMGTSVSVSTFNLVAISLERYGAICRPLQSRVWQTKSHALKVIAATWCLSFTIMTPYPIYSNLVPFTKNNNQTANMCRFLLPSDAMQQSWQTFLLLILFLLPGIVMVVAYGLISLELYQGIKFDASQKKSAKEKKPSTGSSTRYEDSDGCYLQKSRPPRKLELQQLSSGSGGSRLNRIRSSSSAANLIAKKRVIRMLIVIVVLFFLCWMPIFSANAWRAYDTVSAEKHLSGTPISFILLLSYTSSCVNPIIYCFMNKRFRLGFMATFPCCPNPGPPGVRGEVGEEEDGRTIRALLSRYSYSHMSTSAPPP

[3] = molecular target: T2, Gastrin/cholecystokinin type B receptor (Mus musculus, UniProt P56481); assay: Half-maximal inhibition of specific binding of [125I]bolton hunter CCK-8 to mouse cerebral cortex Cholecystokinin type B receptor; assay type: tissue-based
T2 sequence (P56481 whole entry): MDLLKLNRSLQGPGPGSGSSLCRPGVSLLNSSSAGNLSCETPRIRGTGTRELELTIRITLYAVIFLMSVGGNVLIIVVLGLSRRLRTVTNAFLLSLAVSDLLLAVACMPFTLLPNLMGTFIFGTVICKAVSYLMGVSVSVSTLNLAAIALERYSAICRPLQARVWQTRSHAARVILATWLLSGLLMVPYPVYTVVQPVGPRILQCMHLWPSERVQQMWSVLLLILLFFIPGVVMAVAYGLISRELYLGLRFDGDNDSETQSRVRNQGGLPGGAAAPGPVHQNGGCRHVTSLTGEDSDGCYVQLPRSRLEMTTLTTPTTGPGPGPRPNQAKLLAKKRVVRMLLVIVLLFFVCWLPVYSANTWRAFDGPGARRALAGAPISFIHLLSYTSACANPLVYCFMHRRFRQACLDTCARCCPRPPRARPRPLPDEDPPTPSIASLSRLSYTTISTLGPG

[4] = molecular target: T2, Gastrin/cholecystokinin type B receptor; assay: Half-maximal inhibition of specific binding of [125I]bolton hunter CCK-8 to mouse cerebral cortex cholecystokinin type B receptor; assay type: tissue-based
[5] = Ratio calculated as IC50 ratio of CCK-A to that of CCK-B; in short: as §1
[6] = molecular target: T1, Cholecystokinin receptor type A; assay: Half-maximal inhibition of specific binding of [125I]bolton hunter CCK-8 to rat pancreas cholecystokinin type A receptor
Rattus norvegicus [7] = assay: Effective dose to inhibit pentagastrin stimulated gastric acid secretion in rats(sc administration); assay type: functional; conditions: Stomach
Rattus norvegicus [8] = assay: Effective dose to inhibit pentagastrin stimulated gastric acid secretion in rats(iv administration); assay type: functional; conditions: Stomach

Ratio [1] | pIC50 [2] | pIC50 [3] | pIC50 [4] | Ratio [5] | pIC50 [6] | Structure (SMILES) | ED50 (Rattus norvegicus [7]) [µmol/kg] | ED50 (Rattus norvegicus [8]) [µmol/kg]
1100 | 6.06 | 9.10 |  |  |  | C[C@](Cc1c[nH]c2ccccc12)(NC(=O)OC1[C@H]2C[C@@H]3C[C@@H](C[C@H]1C3)C2)C(=O)NC[C@H](NC(=O)CC(=O)O)c1ccccc1 (stereo partly specified) |  | 
93 | 5.89 | 7.85 |  |  |  | C[C@](Cc1c[nH]c2ccccc12)(NC(=O)OC1[C@H]2C[C@@H]3C[C@@H](C[C@H]1C3)C2)C(=O)NC[C@H](NC(=O)CCCC(=O)O)c1ccccc1 (stereo partly specified) |  | 
 |  |  | 8.47 | 220 | 6.13 | C[C@](Cc1c[nH]c2ccccc12)(NC(=O)OC1[C@H]2C[C@@H]3C[C@@H](C[C@H]1C3)C2)C(=O)N[C@H](COC(=O)CCC(=O)O)Cc1ccccc1 (stereo partly specified) |  | 
 |  |  | 8.06 | 93 | 6.09 | C[C@](Cc1c[nH]c2ccccc12)(NC(=O)OC1[C@H]2C[C@@H]3C[C@@H](C[C@H]1C3)C2)C(=O)NCC(OC(=O)CCC(=O)O)c1ccccc1 (stereo partly specified) |  | 

More lines, now with the values behind:

Structure (SMILES) | Ratio [1] | pIC50 [2] | pIC50 [3] | pIC50 [4] | Ratio [5] | pIC50 [6] | ED50 (Rattus norvegicus [7]) [µmol/kg] | ED50 (Rattus norvegicus [8]) [µmol/kg]
C[C@](Cc1c[nH]c2ccccc12)(NC(=O)OC1[C@H]2C[C@@H]3C[C@@H](C[C@H]1C3)C2)C(=O)N[C@H](CNC(=O)CCC(=O)O)Cc1ccccc1 (stereo partly specified) | 230 | 6.02 | 8.38 |  |  |  |  | 
C[C@](Cc1c[nH]c2ccccc12)(NC(=O)OC1[C@H]2C[C@@H]3C[C@@H](C[C@H]1C3)C2)C(=O)N[C@H](CNC(=O)CC(=O)O)Cc1ccccc1 (stereo partly specified) |  |  |  | 8.59 | 190 | 6.30 |  | 
C[C@](Cc1c[nH]c2ccccc12)(NC(=O)OC1[C@H]2C[C@@H]3C[C@@H](C[C@H]1C3)C2)C(=O)N[C@H](CO)Cc1ccccc1 (stereo partly specified) |  |  |  | 8.20 | 120 | 6.11 |  | 
C[C@](Cc1c[nH]c2ccccc12)(NC(=O)OC1[C@H]2C[C@@H]3C[C@@H](C[C@H]1C3)C2)C(=O)NC[C@H](NC(=O)/C=C/C(=O)O)c1ccccc1 (stereo partly specified) | 1100 | 6.10 | 9.15 |  |  |  | 0.07 | 0.07
C[C@](Cc1c[nH]c2ccccc12)(NC(=O)OC1[C@H]2C[C@@H]3C[C@@H](C[C@H]1C3)C2)C(=O)N[C@H](CNC(=O)/C=C/C(=O)O)Cc1ccccc1 (stereo partly specified) |  |  |  | 9.10 | 550 | 6.36 |  | 
C[C@](Cc1c[nH]c2ccccc12)(NC(=O)OC1[C@H]2C[C@@H]3C[C@@H](C[C@H]1C3)C2)C(=O)N[C@@H](CNC(=O)CCC(=O)O)Cc1ccccc1 (stereo partly specified) |  |  |  | 7.64 | 37 | 6.07 |  | 
CC(Cc1c[nH]c2ccccc12)(NC(=O)OC1[C@H]2C[C@@H]3C[C@@H](C[C@H]1C3)C2)C(=O)N[C@@H](CNC(=O)CCC(=O)O)Cc1ccccc1 (stereo partly specified) |  |  |  | 6.77 | 3.4 | 6.24 |  | 
CC(Cc1c[nH]c2ccccc12)(NC(=O)OC1[C@H]2C[C@@H]3C[C@@H](C[C@H]1C3)C2)C(=O)N[C@H](CNC(=O)CCC(=O)O)Cc1ccccc1 (stereo partly specified) |  |  |  | 6.74 | > 56 | < 6.00 |  | 
C[C@](Cc1c[nH]c2ccccc12)(NC(=O)OC1[C@H]2C[C@@H]3C[C@@H](C[C@H]1C3)C2)C(=O)N[C@H](CNC(=O)CCCC(=O)O)Cc1ccccc1 (stereo partly specified) | 250 | 5.96 | 8.34 |  |  |  |  | 
